# ChEMBL document CHEMBL1144424, “Synthesis and biological evaluation of 14-alkoxymorphinans. 22.(1) Influence of the 14-alkoxy group and the substitution in position 5 in 14-alkoxymorphinan-6-ones on in vitro and in vivo activities” (J Med Chem, 2005)
# How the values were obtained:
# Mu-type opioid receptor [1] = biological target: Mu-type opioid receptor (Rattus norvegicus, UniProt P33535); experiment: Inhibition of [3H]DAMGO binding to opioid receptor mu from rat brain membranes; assay type: cell membranes, Membrane
# Method in brief: (§1)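 Sprague-Dawley rat brain membranes (0.3-0.5 mg protein) in 50 mM Tris-HCl incubated with 0.5 nM [3H]DAMGO or [3H][Ile5,6]deltorphin II, 45 min at 35 °C. GF/C filtration, ice-cold Tris-HCl washes; nonspecific binding with 10 µM naloxone. Duplicates, 3-4 independent experiments; Ki as mean ± SEM.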
# [2] = biological target: Kappa-type opioid receptor (Cavia porcellus, UniProt P41144); experiment: Inhibition of [3H]U-69593 binding to opioid receptor kappa from guinea pig brain membranes
# Mus musculus [3] = experiment: Gastrointestinal (GI) motility was assessed by colonic bead expulsion after subcutaneous administration in mice; assay type: functional; settings: sc
# [4] = biological target: Delta-type opioid receptor (Mus musculus, UniProt P32300); experiment: In vitro agonistic activity against opioid receptor delta of mouse vas deferens; assay type: functional, tissue-based
# Method in brief: (§2)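 Field stimulation with supramaximal-voltage bipolar rectangular pulses of male guinea-pig ileum myenteric plexus longitudinal muscle and of mouse vas deferens. Inhibition of the electrically evoked twitch; IC50 values as mean ± SEM.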
# [5] = biological target: Delta-type opioid receptor (Rattus norvegicus, UniProt P33533); experiment: Inhibition of [3H][Ile5,6]deltorphin II binding to opioid receptor delta from rat brain membranes; assay type: cell membranes, Membrane; method in brief: as §1
# Mus musculus [6] = experiment: Antinociceptive potencie was assessed after subcutaneous administration of compound by hotplate test (HP) in mice; assay type: functional
# Method in brief: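 Male CD-1 mice (20-25 g), compound in sterile Ringer's solution given sc, 10 animals per dose. Paw licking or jumping on 55 °C hot-plate; pre-drug control latency (non-responders within 3 s excluded), 12 s cutoff.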
# Mu-type opioid receptor [7] = biological target: Mu-type opioid receptor (Cavia porcellus, UniProt P97266); experiment: In vitro agonistic activity against opioid receptor mu of guinea pig ileum; assay type: functional, tissue-based; method in brief: as §2
# [8] = Ratio of binding affinities for opioid receptors kappa and mu
# Method in brief: (§3)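 Ratios of Ki values from competition binding. Rat brain membranes were used with 0.5 nM [3H]DAMGO (mu) or [3H][Ile5,6]deltorphin II (delta), 45 min at 35 °C. Guinea pig brain membranes were used with 1 nM [3H]U69,593 (kappa), 30 min at 30 °C. Nonspecific binding was defined with 10 µM naloxone.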
# Mus musculus [9] = organism: Mus musculus; experiment: Ratios of colonic bead expulsion to that of antinociceptive potencie by hotplate test in mice; assay type: functional
# [10] = biological target: Opioid receptors; mu & delta (Rattus norvegicus) (UniProt P33533+P33535); experiment: Ratio of binding affinities for opioid receptors delta and mu; assay type: protein assay; method in brief: as §3
# [11] = Relative agonistic activity against opioid receptor delta in mouse vas deferens and opioid receptor mu in guinea pig ileum; assay type: functional
# Kappa-type opioid receptor, sequence (P41144 whole entry): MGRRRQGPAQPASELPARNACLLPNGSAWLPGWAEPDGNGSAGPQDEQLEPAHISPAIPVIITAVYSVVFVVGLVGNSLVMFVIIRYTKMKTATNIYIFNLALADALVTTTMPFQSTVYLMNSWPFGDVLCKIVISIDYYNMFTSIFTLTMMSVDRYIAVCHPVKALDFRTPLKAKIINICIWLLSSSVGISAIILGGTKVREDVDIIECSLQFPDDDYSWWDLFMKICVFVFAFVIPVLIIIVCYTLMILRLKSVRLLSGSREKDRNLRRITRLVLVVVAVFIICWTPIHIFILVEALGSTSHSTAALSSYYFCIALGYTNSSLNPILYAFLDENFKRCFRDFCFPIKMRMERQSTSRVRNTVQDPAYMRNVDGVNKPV
# Opioid receptors; mu & delta (Rattus norvegicus), sequence (P33533 whole entry, looked up): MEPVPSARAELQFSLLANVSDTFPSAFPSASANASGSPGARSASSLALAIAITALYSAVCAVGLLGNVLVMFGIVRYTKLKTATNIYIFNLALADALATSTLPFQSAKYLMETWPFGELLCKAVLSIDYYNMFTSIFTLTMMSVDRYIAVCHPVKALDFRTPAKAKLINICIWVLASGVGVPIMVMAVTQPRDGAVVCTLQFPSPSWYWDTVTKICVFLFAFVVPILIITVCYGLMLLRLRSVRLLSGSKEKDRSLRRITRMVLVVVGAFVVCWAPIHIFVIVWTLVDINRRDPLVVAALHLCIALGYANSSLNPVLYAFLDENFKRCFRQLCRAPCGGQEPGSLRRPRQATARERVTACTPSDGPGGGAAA
# Opioid receptors; mu & delta (Rattus norvegicus), sequence (P33535 whole entry, looked up): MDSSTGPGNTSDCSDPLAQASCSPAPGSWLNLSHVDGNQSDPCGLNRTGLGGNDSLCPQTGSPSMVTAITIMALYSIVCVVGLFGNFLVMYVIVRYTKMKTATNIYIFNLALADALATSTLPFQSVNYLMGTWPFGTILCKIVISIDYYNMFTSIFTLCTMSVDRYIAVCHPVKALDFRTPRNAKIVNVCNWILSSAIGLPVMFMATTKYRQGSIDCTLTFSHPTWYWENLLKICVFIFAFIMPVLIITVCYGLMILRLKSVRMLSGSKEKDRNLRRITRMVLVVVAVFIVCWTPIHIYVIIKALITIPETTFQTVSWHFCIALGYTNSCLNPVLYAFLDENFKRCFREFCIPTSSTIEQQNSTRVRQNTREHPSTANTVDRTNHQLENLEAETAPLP
# Delta-type opioid receptor (Rattus norvegicus, UniProt P33533), sequence (P33533 whole entry): as the sequence (P33533 whole entry, looked up) above
# Mu-type opioid receptor (Cavia porcellus, UniProt P97266), sequence (P97266 whole entry): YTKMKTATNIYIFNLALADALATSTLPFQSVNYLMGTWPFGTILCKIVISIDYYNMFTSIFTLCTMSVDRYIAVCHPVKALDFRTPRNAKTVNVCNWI
# Mu-type opioid receptor (Rattus norvegicus, UniProt P33535), sequence (P33535 whole entry): as the sequence (P33535 whole entry, looked up) above
# Delta-type opioid receptor (Mus musculus, UniProt P32300), sequence (P32300 whole entry): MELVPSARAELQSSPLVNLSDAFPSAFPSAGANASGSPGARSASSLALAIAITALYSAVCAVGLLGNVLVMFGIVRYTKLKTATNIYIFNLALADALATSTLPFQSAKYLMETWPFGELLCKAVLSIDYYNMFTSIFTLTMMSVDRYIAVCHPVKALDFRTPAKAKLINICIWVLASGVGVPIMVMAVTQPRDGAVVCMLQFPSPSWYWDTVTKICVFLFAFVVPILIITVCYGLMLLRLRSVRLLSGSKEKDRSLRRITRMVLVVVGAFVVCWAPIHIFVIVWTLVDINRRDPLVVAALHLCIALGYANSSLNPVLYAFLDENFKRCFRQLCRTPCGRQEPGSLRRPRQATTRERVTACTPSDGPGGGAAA
Compound,Ki (Mu-type opioid receptor [1]),Ki [2],ED50 (Mus musculus [3]),IC50 [4],Ki [5],AD50 (Mus musculus [6]),IC50 (Mu-type opioid receptor [7]),Selectivity [8],Ratio (Mus musculus [9]),Selectivity [10],Ratio [11]
CN1CC[C@]23c4c5ccc(O)c4O[C@@]2(C)C(=O)CC[C@@]3(OCc2ccccc2)[C@H]1C5,0.18 nM,2.46 nM,0.074 µmol/kg,2.3 nM,3.67 nM,65 nmol/kg,0.5 nM,14,1.1,20,4.6
CCO[C@@]12CCC(=O)[C@]3(C)Oc4c(O)ccc5c4[C@@]31CCN(CCc1ccccc1)[C@@H]2C5,0.16 nM,83.2 nM,0.121 µmol/kg,9.7 nM,3.14 nM,109 nmol/kg,1.9 nM,520,1.1,20,5.1
CN1CC[C@]23c4c5ccc(O)c4O[C@H]2C(=O)CC[C@@]3(OCc2cccc3ccccc23)[C@H]1C5,0.18 nM,0.92 nM,0.0118 µmol/kg,0.8 nM,2.92 nM,14.4 nmol/kg,0.9 nM,5.1,0.8,16,0.9
CN1CC[C@]23c4c5ccc(O)c4O[C@H]2[C@@H](O)C=C[C@H]3[C@H]1C5 [MORPHINE],,,7.62 µmol/kg,,,6690 nmol/kg,,,,,
CO[C@@]12CCC(=O)[C@@H]3Oc4c(O)ccc5c4[C@@]31CCN(C)[C@@H]2C5,,,0.022 µmol/kg,30.5 nM,4.8 nM,53 nmol/kg,2 nM,,,,
C=CCO[C@@]12CCC(=O)[C@@H]3Oc4c(O)ccc5c4[C@@]31CCN(C)[C@@H]2C5,0.61 nM,33.8 nM,0.037 µmol/kg,63 nM,36 nM,35 nmol/kg,17.6 nM,55,1.1,59,3.6
CO[C@@]12CCC(=O)[C@]3(C)Oc4c(O)ccc5c4[C@@]31CCN(C)[C@@H]2C5,0.15 nM,25.2 nM,,24.4 nM,13.3 nM,280 nmol/kg,6.1 nM,168,,89,4
CN1CC[C@]23c4c5ccc(O)c4O[C@H]2C(=O)CC[C@@]3(OCc2ccccc2)[C@H]1C5,0.12 nM,1.18 nM,0.027 µmol/kg,1.5 nM,2.14 nM,9.6 nmol/kg,0.9 nM,10,2.8,18,1.7
CN1CC[C@]23c4c5ccc(O)c4O[C@H]2C(=O)CC[C@@]3(OCc2c(Cl)cccc2Cl)[C@H]1C5,10.3 nM,33.2 nM,2.49 µmol/kg,209 nM,152 nM,1640 nmol/kg,1000 nM,3.2,1.5,15,0.2
